Results from different studies.
Effect on: cell growth or viability

Cc1ncsc1-c1ccc([C@H](C)NC(=O)[C@@H]2C[C@@H](O)CN2C(=O)[C@@H](NC(=O)CN2CCN(c3cc(-c4ccccc4O)nnc3N)CC2)C(C)(C)C)cc1
IC50 (LNCaP; ATP luminescence; 7 days): 0.0153 µM

CCn1cc(C=C(C#N)C(=O)c2c[nH]c3ccc(OC)cc23)c2ccccc21
IC50 (MIA PaCa-2; MTT; 48 h): 15.5 µM

CNc1cccc(Nc2nc(-c3ccncc3)nc3c2CNCC3)c1
IC50 (DU-145; MTT): 45.2 µM

Nc1ccccc1NC(=O)c1ccc(Cn2cnc3c(Nc4ccc(Cl)cc4)ncnc32)cc1
IC50 (MOLT-4; MTT; 72 h): 0.49 µM

Cc1ncsc1-c1ccc([C@H](C)NC(=O)[C@@H]2C[C@@H](O)CN2C(=O)[C@@H](NC(=O)CCCCCCCCCS(=O)(=O)NC(=O)c2nc(N3CCc4cccc(C(=O)Nc5nc6ccccc6s5)c4C3)ccc2-c2cnn(CC34CC5CC(CC(C5)C3)C4)c2C)C(C)(C)C)cc1
IC50 (MOLT-4; MTS; 48 h): 0.0119 µM

Nc1ccccc1NC(=O)c1ccc(Cn2cnc3c(Nc4ccc(Br)cc4F)ncnc32)cc1
IC50 (MOLT-4; MTT; 72 h): 0.45 µM

Cc1nc(Nc2ncc(C(=O)Nc3c(C)cccc3Cl)s2)cc(N2CC[C@H](O)C2)n1
IC50 (SU-DHL-2; ATP luminescence; 72 h): > 10 µM

Cc1ncsc1-c1ccc([C@H](CC(=O)NCCCCCCCCNC(=O)c2nc(N3CCc4cccc(C(=O)Nc5nc6ccccc6s5)c4C3)ccc2-c2cnn(CC34CC5CC(CC(C5)C3)C4)c2C)NC(=O)[C@@H]2C[C@@H](O)CN2C(=O)[C@@H](NC(=O)C2(C#N)CC2)C(C)(C)C)cc1
IC50 (MOLT-4; MTS; 48 h): 0.313 µM

CN1C(=O)C(=O)c2cc3c(c4c2c1cc1ccccc14)OCO3
IC50 (T47D; MTT; 75 h): 61 µM

N#Cc1ccc(-c2cc(CNc3cccc4cccnc34)on2)cc1
IC50 (LN-229; MTS; 72 h): 27.2 µM

COc1ccc(C=NNC(=O)c2cc(-c3ccccc3)n(-c3ccc(S(N)(=O)=O)cc3)n2)cc1OC
IC50 (PaCa-2; fluorescence; 48 h): 20.5 µM

O=c1cc(OCc2cc(-c3ccc(Cl)cc3Cl)no2)c2ccccc2o1
IC50 (LN-229; MTS; 72 h): > 100 µM

Cc1c(-c2ccc(N3CCc4cccc(C(=O)Nc5nc6ccccc6s5)c4C3)nc2C(=O)O)cnn1CC12CC3CC(C1)CC(C(=O)NCCCCCCCCCCNc1cccc4c1C(=O)N(C1CCC(=O)NC1=O)C4=O)(C3)C2 (stereo not drawn)
IC50 (MOLT-4; MTS; 48 h): 0.021 µM

COc1ccc(C=C(C#N)C(=O)c2c[nH]c3ccccc23)cc1
IC50 (MIA PaCa-2; MTT; 48 h): 15.4 µM

FC(F)(F)c1cc(OCc2cc(-c3ccccn3)no2)c2ccccc2n1
IC50 (LN-229; MTS; 72 h): > 100 µM

COc1cc2[nH]cc(C(=O)C(C#N)=Cc3cn(C)c4ccccc34)c2cc1OC
IC50 (MIA PaCa-2; MTT; 48 h): 15.6 µM

O=C(CSc1nc2ccccc2s1)N/N=C/c1ccc(OCC(=O)Nc2ccc([N+](=O)[O-])cc2)cc1
IC50 (MOLT-4; MTS; 72 h): > 100 µM

Cc1ncsc1-c1ccc([C@H](C)NC(=O)[C@H]2C[C@H](O)CN2C(=O)[C@@H](NC(=O)CCCCCCCS(=O)(=O)NC(=O)c2nc(N3CCc4cccc(C(=O)Nc5nc6ccccc6s5)c4C3)ccc2-c2cnn(CC34CC5CC(CC(C5)C3)C4)c2C)C(C)(C)C)cc1
IC50 (human Platelet; MTS; 48 h): 0.931 µM

CN1CCC(NC2CCc3[nH]c4c(C(N)=O)ccc(-c5ccccc5Cl)c4c3C2)CC1 (stereo not drawn)
IC50 (Jurkat; 96 h): 0.0193 µM

Cc1c(-c2ccc(N3CCc4cccc(C(=O)Nc5nc6ccccc6s5)c4C3)nc2C(=O)NCCOCCNc2cccc3c2C(=O)N(C2CCC(=O)NC2=O)C3=O)cnn1CC12CC3CC(CC(C3)C1)C2 (stereo not drawn)
IC50 (MOLT-4; MTS; 48 h): 0.0214 µM

O=C(NO)c1ccc(Cn2cnc3c(Nc4ccc(Br)cc4F)ncnc32)cc1
IC50 (MOLT-4; MTT; 72 h): 0.53 µM

COc1cc([C@@H]2c3cc4c(cc3[C@@H](O[C@@H]3O[C@@H]5CO[C@@H](C)O[C@H]5[C@H](O)[C@H]3O)[C@H]3COC(=O)[C@H]23)OCO4)cc(OC)c1O
IC50 (LN-229; MTS; 72 h): 4.8 µM

N#CC(=Cc1cn(Cc2ccc(Cl)cc2)c2ccccc12)C(=O)c1c[nH]c2ccccc12
IC50 (MIA PaCa-2; MTT; 48 h): 4.9 µM

O=c1cc(OCc2cc(-c3ccccc3)no2)c2ccccc2o1
IC50 (LN-229; MTS; 72 h): > 100 µM

Cc1ncsc1-c1ccc(CNC(=O)[C@@H]2C[C@@H](O)CN2C(=O)[C@@H](NC(=O)C2(F)CC2)C(C)(C)C)c(OCCOc2ccc(CN3CCN(c4cc(-c5ccccc5O)nnc4N)CC3)cc2)c1
IC50 (LNCaP; ATP luminescence; 7 days): 0.0161 µM

NS(=O)(=O)c1ccc(-n2nc(C(=O)NN=Cc3ccc(O)cc3)cc2-c2ccccc2)cc1
IC50 (PaCa-2; fluorescence; 48 h): 8.53 µM

O=C(NO)c1ccc(Cn2cnc3c(Nc4cccc([N+](=O)[O-])c4)ncnc32)cc1
IC50 (Jurkat; MTT; 72 h): 0.89 µM

NS(=O)(=O)c1ccc(-n2nc(C(=O)NN=Cc3cccnc3)cc2-c2ccccc2)cc1
IC50 (PaCa-2; fluorescence; 48 h): 27.8 µM

Cc1c(-c2ccc(N3CCc4cccc(C(=O)Nc5nc6ccccc6s5)c4C3)nc2C(=O)O)cnn1CC12CC3CC(C1)CC(C(=O)NCCCCCCCCNc1cccc4c1C(=O)N(C1CCC(=O)NC1=O)C4=O)(C3)C2 (stereo not drawn)
IC50 (MOLT-4; MTS; 48 h): 0.0041 µM

N#Cc1ccc(-c2cc(COc3cc(C(F)(F)F)nc4ccccc34)on2)cc1
IC50 (LN-229; MTS; 72 h): 23.9 µM

CCc1oc2cc(S(=O)(=O)Nc3ccc(S(=O)(=O)Nc4nccs4)cc3)ccc2c1C(=O)c1cc(Br)c(O)c(Br)c1
IC50 (T47D; MTT; 96 h): 62.2 µM

Cc1ncsc1-c1ccc([C@H](C)NC(=O)[C@@H]2C[C@@H](O)CN2C(=O)[C@@H](NC(=O)CCCCCCCNC(=O)c2nc(N3CCc4cccc(C(=O)Nc5nc6ccccc6s5)c4C3)ccc2-c2cnn(CC34CC5CC(CC(C5)C3)C4)c2C)C(C)(C)C)cc1
IC50 (MOLT-4; MTS; 48 h): 0.065 µM

Cc1nc2c(n1CCCN1CCCCC1)C(=O)c1ccccc1C2=O
IC50 (MIA PaCa-2; MTT): 14.7 µM

CC(=NNC(=O)c1cc(-c2ccccc2)n(-c2ccc(S(N)(=O)=O)cc2)n1)c1ccc(C)cc1
IC50 (PaCa-2; fluorescence; 48 h): 11.5 µM

Cc1ncsc1-c1ccc([C@H](CC(=O)NCCCCCCNC(=O)c2nc(N3CCc4cccc(C(=O)Nc5nc6ccccc6s5)c4C3)ccc2-c2cnn(CC34CC5CC(CC(C5)C3)C4)c2C)NC(=O)[C@@H]2C[C@@H](O)CN2C(=O)[C@@H](NC(=O)C2(C#N)CC2)C(C)(C)C)cc1
IC50 (MOLT-4; MTS; 48 h): 0.117 µM

N/C(=N\O)c1ccc(-c2cc(CNc3cccc4cccnc34)on2)cc1
IC50 (LN-229; MTS; 72 h): 15.6 µM

CCn1cc(C=C(C#N)C(=O)c2c[nH]c3cc(OC)ccc23)c2ccccc21
IC50 (MIA PaCa-2; MTT; 48 h): > 40 µM

O=C(CSc1nc2ccccc2s1)N/N=C/c1ccc(OCC(=O)Nc2cccc(Cl)c2)cc1
IC50 (LN-229; MTS; 72 h): 19.6 µM

FC(F)(F)c1cc(OCc2cc(-c3ccc(Cl)cc3Cl)no2)c2ccccc2n1
IC50 (LN-229; MTS; 72 h): > 100 µM

COc1cc(C=NNC(=O)c2cc(-c3ccccc3)n(-c3ccc(S(N)(=O)=O)cc3)n2)cc(OC)c1OC
IC50 (PaCa-2; fluorescence; 48 h): 22 µM

CN(C)c1ccc(Nc2nc(-c3ccncc3)nc3c2CC(N)CC3)cc1 (stereo not drawn)
IC50 (DU-145; MTT): 11.5 µM

O=C(NO)c1ccc(Cn2cnc3c(Nc4ccc(F)c(Cl)c4)ncnc32)cc1
IC50 (Jurkat; MTT; 72 h): 1.2 µM

c1ccc(-c2cc(CNc3cccc4cccnc34)on2)nc1
IC50 (LN-229; MTS; 72 h): 22.8 µM

COc1ccc(C=C(C#N)C(=O)c2c[nH]c3ccccc23)cc1OC
IC50 (MIA PaCa-2; MTT; 48 h): 37 µM

COc1cc(C2C3=C(COC3=O)N(CCO)c3cc4c(cc32)CCC4)cc(OC)c1OC (stereo not drawn)
IC50 (BT-549; ATP luminescence; 48 h): 0.037 µM

CC(=NNC(=O)c1cc(-c2ccccc2)n(-c2ccc(S(N)(=O)=O)cc2)n1)c1ccc(Br)cc1
IC50 (PaCa-2; fluorescence; 48 h): 31.5 µM

CCOc1ccc2[nH]cc(C(=O)C(C#N)=Cc3cn(CC)c4ccccc34)c2c1
IC50 (MIA PaCa-2; MTT; 48 h): 5.8 µM

O=C(CSc1nc2ccccc2s1)N/N=C/c1ccc(OCC(=O)Nc2cccc([N+](=O)[O-])c2)cc1
IC50 (LN-229; MTS; 72 h): 24.2 µM
